Results taken from ChEMBL document CHEMBL1811815, “Synthesis of new pyrazole derivatives and their anticancer evaluation” (2010).

Columns and labels:
SR = assay: Growth inhibition of human SR cells after 48 hrs by sulforhodamine B assay; type: functional
In short: (§1)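 NCI five-dose assay using 10-fold serial dilutions from 10^-8 to 10^-4 M, compound in DMSO. Cells exposed 48 h at 37 °C, 5% CO2, 100% humidity. Protein measured by sulforhodamine B staining at 515 nm, with time-zero, control and treated readings. GI50 is the concentration where [(Ti−Tz)/(C−Tz)]×100 = 50. It is reported as greater or less than the range bounds when not reached.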

A549 = assay: Growth inhibition of human A549 cells after 48 hrs by sulforhodamine B assay; type: functional; details: A549, 48 h; in short: as §1
NCI-H322M = assay: Growth inhibition of human NCI-H322M cells after 48 hrs by sulforhodamine B assay; type: functional; in short: as §1
NCI-H23 = assay: Growth inhibition of human NCI-H23 cells after 48 hrs by sulforhodamine B assay; type: functional; details: NCI-H23, 48 h; in short: as §1
HCT-116 [1] = assay: Growth inhibition of human HCT116 cells after 48 hrs by sulforhodamine B assay; type: functional; details: HCT-116, 48 h; in short: as §1
SF-539 = assay: Growth inhibition of human SF539 cells after 48 hrs by sulforhodamine B assay; type: functional; details: SF-539, 48 h; in short: as §1
SNB-75 = assay: Growth inhibition of human SNB75 cells after 48 hrs by sulforhodamine B assay; type: functional; details: SNB-75, 48 h; in short: as §1
SF-295 = assay: Growth inhibition of human SF295 cells after 48 hrs by sulforhodamine B assay; type: functional; details: SF-295, 48 h; in short: as §1
LOX IMVI = assay: Growth inhibition of human LOXIMVI cells after 48 hrs by sulforhodamine B assay; type: functional; in short: as §1
Malme-3M = assay: Growth inhibition of human MALME-3M cells after 48 hrs by sulforhodamine B assay; type: functional; in short: as §1
OVCAR-4 = assay: Growth inhibition of human OVCAR4 cells after 48 hrs by sulforhodamine B assay; type: functional; details: OVCAR-4, 48 h; in short: as §1
OVCAR-8 = assay: Growth inhibition of human OVCAR8 cells after 48 hrs by sulforhodamine B assay; type: functional; details: OVCAR-8, 48 h; in short: as §1
NCI/ADR-RES = assay: Growth inhibition of human NCI/ADR-RES cells after 48 hrs by sulforhodamine B assay; type: functional; in short: as §1
OVCAR-3 = assay: Growth inhibition of human OVCAR3 cells after 48 hrs by sulforhodamine B assay; type: functional; details: OVCAR-3, 48 h; in short: as §1
SK-OV-3 = assay: Growth inhibition of human SKOV3 cells after 48 hrs by sulforhodamine B assay; type: functional; details: SK-OV-3, 48 h; in short: as §1
RXF 393 = assay: Growth inhibition of human RXF393 cells after 48 hrs by sulforhodamine B assay; type: functional; details: RXF 393, 48 h; in short: as §1
786-0 = assay: Growth inhibition of human 786-0 cells after 48 hrs by sulforhodamine B assay; type: functional; details: 786-0, 48 h; in short: as §1
UO-31 = assay: Growth inhibition of human UO31 cells after 48 hrs by sulforhodamine B assay; type: functional; details: UO-31, 48 h; in short: as §1
DU-145 [2] = assay: Growth inhibition of human DU145 cells after 48 hrs by sulforhodamine B assay; type: functional; details: DU-145, 48 h; in short: as §1
[3] = Growth inhibition of human Hs 578T cells after 48 hrs by sulforhodamine B assay; type: functional; in short: as §1
MDA-MB-231 = assay: Growth inhibition of human MDA-MB-231 cells after 48 hrs by sulforhodamine B assay; type: functional; details: MDA-MB-231, 48 h; in short: as §1
TK-10 = assay: Anticancer activity against human TK10 cells assessed as cell growth at 10^-5 M after 48 hrs by sulforhodamine B assay relative to control; details: TK-10, 48 h
HCT-116 [4] = assay: Anticancer activity against human HCT116 cells assessed as cell growth at 10^-5 M after 48 hrs by sulforhodamine B assay relative to control; details: HCT-116, 48 h
NCI-H522 = assay: Anticancer activity against human NCI-H522 cells assessed as cell growth at 10^-5 M after 48 hrs by sulforhodamine B assay relative to control; details: NCI-H522, 48 h
ACHN = assay: Anticancer activity against human ACHN cells assessed as cell growth at 10^-5 M after 48 hrs by sulforhodamine B assay relative to control
DU-145 [5] = assay: Anticancer activity against human DU145 cells assessed as cell growth at 10^-5 M after 48 hrs by sulforhodamine B assay relative to control; details: DU-145, 48 h
MDA-MB-435 = assay: Anticancer activity against human MDA-MB-435 cells assessed as cell growth at 10^-5 M after 48 hrs by sulforhodamine B assay relative to control; details: MDA-MB-435, 48 h
UACC-62 = assay: Anticancer activity against human UACC62 cells assessed as cell growth at 10^-5 M after 48 hrs by sulforhodamine B assay relative to control; details: UACC-62, 48 h
HOP-92 = assay: Anticancer activity against human HOP92 cells assessed as cell growth at 10^-5 M after 48 hrs by sulforhodamine B assay relative to control; details: HOP-92, 48 h
MOLT-4 = assay: Anticancer activity against human MOLT4 cells assessed as cell growth at 10^-5 M after 48 hrs by sulforhodamine B assay relative to control; details: MOLT-4, 48 h
CAKI-1 = assay: Anticancer activity against human Caki1 cells assessed as cell growth at 10^-5 M after 48 hrs by sulforhodamine B assay relative to control; details: CAKI-1, 48 h
[6] = read-out: pLC50 (the source's name) (converted)

O=C(NC(=S)Nc1cc(-c2ccc(Br)cc2)n[nH]1)c1ccccc1
GI50 (SR): 11.7 µM | CC50 (SR; [6]): > 100 µM | TGI (SR; read-out: pTGI (converted)): 40.7 µM | GI50 (A549): 2.34 µM | CC50 (A549; [6]): 79.4 µM | TGI (A549; read-out: pTGI (converted)): 14.1 µM | GI50 (NCI-H322M): 4.47 µM | CC50 (NCI-H322M; [6]): > 100 µM | TGI (NCI-H322M; read-out: pTGI (converted)): 44.7 µM | GI50 (NCI-H23): 9.33 µM | CC50 (NCI-H23; read-out: pLC50 (converted)): > 100 µM | TGI (NCI-H23; read-out: pTGI (converted)): 50.1 µM | GI50 (HCT-116 [1]): 1.78 µM | CC50 (HCT-116 [1]; [6]): 24.5 µM | TGI (HCT-116 [1]; read-out: pTGI (converted)): 4.79 µM | GI50 (SF-539): 3.39 µM | CC50 (SF-539; [6]): > 100 µM | TGI (SF-539; read-out: pTGI): > 100 µM | GI50 (SNB-75): 6.17 µM | CC50 (SNB-75; [6]): 89.1 µM | TGI (SNB-75; read-out: pTGI (converted)): 26.9 µM | GI50 (SF-295): 9.77 µM | CC50 (SF-295; [6]): > 100 µM | TGI (SF-295; read-out: pTGI (converted)): 36.3 µM | GI50 (LOX IMVI): 5.5 µM | CC50 (LOX IMVI; [6]): > 100 µM | TGI (LOX IMVI; read-out: pTGI): > 100 µM | GI50 (Malme-3M): 6.61 µM | CC50 (Malme-3M; [6]): > 100 µM | TGI (Malme-3M; read-out: pTGI (converted)): 91.2 µM | GI50 (OVCAR-4): 4.27 µM | CC50 (OVCAR-4; [6]): > 100 µM | TGI (OVCAR-4; read-out: pTGI (converted)): 24 µM | GI50 (OVCAR-8): 4.68 µM | CC50 (OVCAR-8; [6]): 69.2 µM | TGI (OVCAR-8; read-out: pTGI (converted)): 20.9 µM | GI50 (NCI/ADR-RES): 4.9 µM | CC50 (NCI/ADR-RES; [6]): > 100 µM | TGI (NCI/ADR-RES; read-out: pTGI (converted)): 63.1 µM | GI50 (OVCAR-3): 5.01 µM | CC50 (OVCAR-3; [6]): 70.8 µM | TGI (OVCAR-3; read-out: pTGI (converted)): 20.4 µM | GI50 (SK-OV-3): 7.24 µM | CC50 (SK-OV-3; [6]): 52.5 µM | TGI (SK-OV-3; read-out: pTGI (converted)): 21.9 µM | GI50 (RXF 393): 3.16 µM | CC50 (RXF 393; [6]): 47.9 µM | TGI (RXF 393; read-out: pTGI (converted)): 15.1 µM | GI50 (786-0): 3.24 µM | CC50 (786-0; [6]): 47.9 µM | TGI (786-0; read-out: pTGI (converted)): 11.7 µM | GI50 (UO-31): 4.07 µM | CC50 (UO-31; [6]): 85.1 µM | TGI (UO-31; read-out: pTGI (converted)): 21.4 µM | GI50 (DU-145 [2]): 9.33 µM | CC50 (DU-145 [2]; [6]): > 100 µM | TGI (DU-145 [2]; read-out: pTGI): > 100 µM | GI50 [3]: 2.75 µM | CC50 [3, 6]: > 100 µM | TGI ([3]; read-out: pTGI (converted)): 33.9 µM | GI50 (MDA-MB-231): 3.8 µM | CC50 (MDA-MB-231; [6]): > 100 µM | TGI (MDA-MB-231; read-out: pTGI (converted)): 22.4 µM | growth, % of control at 10 µM (TK-10): -19.9% | growth, % of control at 10 µM (HCT-116 [4]): 1% | growth, % of control at 10 µM (NCI-H522): 8.9%

Cc1cs/c(=N\C(=O)c2cnn(C)c2)n1-c1ccc(Cl)cc1
growth, % of control at 10 µM (ACHN): -11.8% | growth, % of control at 10 µM (DU-145 [5]): 0.3%

Cc1cs/c(=N\C(=O)c2cnn(C)c2)n1-c1ccccc1
growth, % of control at 10 µM (ACHN): -15.7% | growth, % of control at 10 µM (DU-145 [5]): 1.6%

Cc1cc(NC(=S)NC(=O)c2ccccc2)n(-c2ccccc2)n1
growth, % of control at 10 µM (MDA-MB-435): 22.6%

Cn1cc(C(=O)NC(=S)Nc2ccc(Cl)cc2)cn1
growth, % of control at 10 µM (NCI-H522): 47.2%

Cc1ccc(NC(=S)NC(=O)c2cnn(C)c2)cc1
growth, % of control at 10 µM (NCI-H522): 62.5%

Cn1cc(C(=O)NC(=S)Nc2ccc(Cl)cc2Cl)cn1
growth, % of control at 10 µM (UACC-62): 79.7%

COc1ccc(NC(=S)NC(=O)c2cnn(C)c2)cc1
growth, % of control at 10 µM (HOP-92): 68.7%

Cc1cccc(C)c1NC(=S)NC(=O)c1cnn(C)c1
growth, % of control at 10 µM (MOLT-4): 40.5%

Cn1cc(C(=O)NC(=S)Nc2c(Cl)cccc2Cl)cn1
growth, % of control at 10 µM (CAKI-1): 69.7%
